Measurements as given in ChEMBL document CHEMBL1151263, “Cytotoxic phenylpropanoid glycosides from the stems of Smilax china” (2005).
Converted amounts (≈) assume the structure as drawn.

Experiments:
Type in all cases: functional
DLD-1 = experiment: Cytotoxicity against human DLD1 cells after 3 days by MTT assay; settings: DLD-1, 72 h, read-out: ED50 (the source's name)
Outline: (§1)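 Cells grown in RPMI-1640 and seeded in 96-well plates for 4 h before samples were added at four concentrations. Incubation at 37 °C for 3 days, then MTT added for 5 h. Medium removed, formazan dissolved in DMSO with 10 min shaking, absorbance read at 550 nm. ED50 reported in µg/mL.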

HeLa = experiment: Cytotoxicity against human HeLa cells after 3 days by MTT assay; settings: 72 h, read-out: ED50 (the source's name); outline: as §1
KB = experiment: Cytotoxicity against human KB cells after 3 days by MTT assay; settings: 72 h, read-out: ED50 (the source's name); outline: as §1
A549 = experiment: Cytotoxicity against human A549 cells after 3 days by MTT assay; settings: A549, 72 h, read-out: ED50 (the source's name); outline: as §1
[1] = Cytotoxicity against human Medulloblastoma cells after 3 days by MTT assay; settings: Medulloblastoma cell, 72 h, read-out: ED50 (the source's name); outline: as §1
MCF7 = experiment: Cytotoxicity against human MCF7 cells after 3 days by MTT assay; settings: MCF7, 72 h, read-out: ED50 (the source's name); outline: as §1

| Structure (SMILES) | EC50 (DLD-1) | EC50 (HeLa) | EC50 (KB) | EC50 (A549) | EC50 [1] | EC50 (MCF7) |
| --- | --- | --- | --- | --- | --- | --- |
| COc1cccc2c1C(=O)c1c(O)c3c(c(O)c1C2=O)C[C@@](O)(C(=O)CO)C[C@@H]3O[C@H]1C[C@H](N)[C@H](O)[C@H](C)O1 [DOXORUBICIN] | 0.1 µg/mL (≈ 0.184 µM) | 0.1 µg/mL (≈ 0.184 µM) | 0.1 µg/mL (≈ 0.184 µM) | 0.1 µg/mL (≈ 0.184 µM) | 0.1 µg/mL (≈ 0.184 µM) | 0.1 µg/mL (≈ 0.184 µM) |
| COc1cc(/C=C/C(=O)OC[C@H]2O[C@@](CO)(O[C@H]3O[C@H](COC(C)=O)[C@@H](OC(C)=O)[C@H](O)[C@H]3O)[C@@H](OC(=O)/C=C/c3ccc(O)c(OC)c3)[C@@H]2O)ccc1O [SMILASIDE A] | 11.6 µg/mL (≈ 14.9 µM) | 8.9 µg/mL (≈ 11.4 µM) | 11.2 µg/mL (≈ 14.4 µM) | 7.1 µg/mL (≈ 9.12 µM) | 11.3 µg/mL (≈ 14.5 µM) | 10.8 µg/mL (≈ 13.9 µM) |
| COc1cc(/C=C/C(=O)OC[C@H]2O[C@@](CO)(O[C@H]3O[C@H](CO)[C@@H](O)[C@H](O)[C@H]3OC(C)=O)[C@@H](OC(=O)/C=C/c3ccc(O)c(OC)c3)[C@@H]2O)ccc1O [SMILASIDE B] | > 20 µg/mL | > 20 µg/mL | > 20 µg/mL | 12 µg/mL (≈ 16.3 µM) | 9.4 µg/mL (≈ 12.8 µM) | 10.3 µg/mL (≈ 14 µM) |
| COc1cc(/C=C/C(=O)OC[C@H]2O[C@@](COC(=O)/C=C/c3ccc(O)cc3)(O[C@H]3O[C@H](CO)[C@@H](O)[C@H](O)[C@H]3O)[C@@H](OC(=O)/C=C/c3ccc(O)c(OC)c3)[C@@H]2O)ccc1O [SMILASIDE C] | > 20 µg/mL | > 20 µg/mL | > 20 µg/mL | > 20 µg/mL | > 20 µg/mL | > 20 µg/mL |
| COc1cc(/C=C/C(=O)OC[C@H]2O[C@@](COC(=O)/C=C/c3ccc(O)cc3)(O[C@H]3O[C@H](CO)[C@@H](O)[C@H](O)[C@H]3O)[C@@H](OC(=O)/C=C/c3ccc(O)c(OC)c3)[C@@H]2OC(C)=O)ccc1O [SMILASIDE D] | 2.7 µg/mL (≈ 3.06 µM) | 7.3 µg/mL (≈ 8.27 µM) | 13 µg/mL (≈ 14.7 µM) | 8.4 µg/mL (≈ 9.51 µM) | 11.9 µg/mL (≈ 13.5 µM) | > 20 µg/mL |
| COc1cc(/C=C/C(=O)OC[C@H]2O[C@@](COC(=O)/C=C/c3ccc(O)cc3)(O[C@H]3O[C@H](COC(C)=O)[C@@H](O)[C@H](O)[C@H]3O)[C@@H](OC(=O)/C=C/c3ccc(O)c(OC)c3)[C@@H]2O)ccc1O [SMILASIDE E] | 4.5 µg/mL (≈ 5.1 µM) | 5.1 µg/mL (≈ 5.78 µM) | 5.5 µg/mL (≈ 6.23 µM) | 12.4 µg/mL (≈ 14 µM) | 12.2 µg/mL (≈ 13.8 µM) | 13 µg/mL (≈ 14.7 µM) |
| COc1cc(/C=C/C(=O)OC[C@H]2O[C@@](COC(=O)/C=C/c3ccc(O)cc3)(O[C@H]3O[C@H](COC(C)=O)[C@@H](O)[C@H](O)[C@H]3OC(C)=O)[C@@H](OC(=O)/C=C/c3ccc(O)cc3)[C@@H]2O)ccc1O [SMILASIDE F] | 5 µg/mL (≈ 5.59 µM) | 8.3 µg/mL (≈ 9.28 µM) | 9 µg/mL (≈ 10.1 µM) | > 20 µg/mL | > 20 µg/mL | 13 µg/mL (≈ 14.5 µM) |
